pIC50: −log10 of the molar value. Active and inactive are the calls of the source. The calls are words filed in the database; no cut-off is given here.
What was measured:
MCF7 [1] = experiment: Cytotoxicity against human MCF7 cells after 48 hrs by MTT assay; assay type: cell-based; details: MCF7, 48 h
Summary of the method: (§1)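 MCF-7 cells grown in DMEM with 10% FCS and penicillin/streptomycin, seeded at 1.2×10^4 cells/well and grown 48 h before treatment. Stocks prepared in 20% (v/v) DMSO and diluted in medium. After 48 h at 37 °C, MTT (5 mg/mL) added for 4 h, formazan dissolved in DMSO, A570 read with 655 nm reference. Viability relative to untreated cells; triplicate.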

Entamoeba histolytica [2] = experiment: […] activity against Entamoeba histolytica HM-1:IMSS trophozoites after 72 hrs by microdilution method; assay type: functional, organism-based
Summary of the method: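 E. histolytica trophozoites in TYIS-33 medium; DMSO stocks (1 mg/mL) twofold serially diluted, 1.7×10^4 amoebae/well, nitrogen-gassed, 37 °C for 72 h. Methanol-fixed, eosin-stained, dye released in 0.1 N NaOH, OD 490 nm. Triplicate per concentration, repeated thrice. % inhibition vs log concentration, IC50 from linear regression; metronidazole as reference.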

Plasmodium falciparum [3] = experiment: Antimicrobial activity against chloroquine-sensitive Plasmodium falciparum 3D7 assessed as inhibition of [3H] hypoxanthine incorporation after 24 hrs by scintillation counting; assay type: functional, organism-based
Summary of the method: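 Synchronized ring-stage 3D7 culture at 0.5% parasitemia and 1% haematocrit in supplemented RPMI-1640, exposed to serially diluted DMSO stocks for 24 h. [3H]-hypoxanthine added at 0.5 µCi/well for a further 24 h, then DNA harvested onto filter mats and counted by β-scintillation. IC50 from log sigmoid dose-response curves. At least triplicate; chloroquine and quinine as references.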

Plasmodium falciparum [4] = experiment: Inhibition of Plasmodium falciparum cysteine protease
Entamoeba histolytica [5] = experiment: Ratio of metronidazole IC50 to compound IC50 for Entamoeba histolytica HM-1:IMSS trophozoites; assay type: functional
[6] = Inhibition of beta-haematin formation after 24 hrs by microtiter plate assay; assay type: functional
Summary of the method: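 Compound mixed with haemin (1 mg/mL in DMSO), water and 0.5 M acetate buffer at pH 4.7, then incubated 24 h. Unreacted haemin removed by three DMSO washes with centrifugation at 1500 g. β-haematin dissolved in 2 M NaOH, diluted twofold, absorbance read at 405 nm. IC50 taken from the data. Chloroquine and quinine as positive controls; at least triplicate.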

[7] = Toxicity in human RBC assessed as hemolysis at 100 uM after 48 hrs; assay type: cell-based, Erythrocyte; details: red blood cells (RBC), read-out: Activity
Summary of the method: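 Fresh human red blood cells at 1% haematocrit in culture medium, incubated 48 h with compound at 100 μM, absorbance read at 412 nm. % haemolysis calculated against 0.5% Triton X100 as the 100% control. At least triplicate, mean ± s.d.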

[8] = Inhibition of beta-haematin formation at 100 uM after 24 hrs by microtiter plate assay; assay type: functional
[9] = tested on: Radical scavenging activity; experiment: Antioxidant activity assessed as DPPH radical scavenging activity at 80 uM after 30 mins; assay type: functional
Summary of the method: (§2)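 Compounds added to DPPH• in methanol, kept in the dark at room temperature for 30 min, absorbance read at 540 nm. Scavenging given as % decrease in absorbance relative to a drug-free DPPH• control, with a MeOH/DMSO background control. Ascorbic acid as comparator; triplicate.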

Plasmodium falciparum [10] = experiment: Inhibition of Plasmodium falciparum falcipain
Plasmodium falciparum [11] = experiment: Antimicrobial activity against chloroquine-sensitive Plasmodium falciparum 3D7 assessed as inhibition of [3H] hypoxanthine incorporation at 100 uM after 24 hrs by scintillation counting; assay type: functional
Plasmodium falciparum [12] = experiment: Antimicrobial activity against chloroquine-resistant Plasmodium falciparum FCB1; assay type: functional, organism-based; details: FcB1/Columbia
[13] = Cytotoxicity against human MCF7 cells assessed as cell growth inhibition at 50 uM after 48 hrs by MTT assay; assay type: cell-based; details: read-out: GI; summary of the method: as §1
[14] = Cytotoxicity against human MCF7 cells assessed as cell growth inhibition at 100 uM after 48 hrs by MTT assay; assay type: cell-based; details: read-out: GI; summary of the method: as §1
MCF7 [15] = experiment: Cytotoxicity against human MCF7 cells assessed as cell growth inhibition after 48 hrs by MTT assay; assay type: cell-based; details: mcf7, 48 h; summary of the method: as §1
[16] = tested on: Radical scavenging activity; experiment: Antioxidant activity assessed as DPPH radical scavenging activity after 30 mins; assay type: functional; summary of the method: as §2

pIC50 (Entamoeba histolytica [2])	pIC50 (Plasmodium falciparum [3])	inhibition (Plasmodium falciparum [4])	inhibition (Plasmodium falciparum [10])	pIC50 [16]	Structure (SMILES)	pIC50 (MCF7 [1])	Ratio IC50 (Entamoeba histolytica [5])	pIC50 [6]	hemolysis at 48 h, 100 µM [7]	inhibition [8]	Activity [9]	inhibition at 100 µM (Plasmodium falciparum [11])	pIC50 (Plasmodium falciparum [12])	inhibition at 48 h, 50 µM [13]	inhibition at 48 h, 100 µM [14]	Activity (MCF7 [15])
5.99	4.30	inactive	inactive	–	Cc1ccc2nc(Cl)c(/C=C/C(=O)c3cccc(Br)c3)cc2c1	< 4.00	–	< 4.00	1.68%	14.9%	–	–	–	–	–	–
5.44	< 4.00	inactive	inactive	–	C/C(=C\c1cc2ccccc2nc1Cl)C(=O)c1cccc(Br)c1	–	–	< 4.00	2.17%	9.35%	1.43%	34.3%	–	–	–	–
5.12	4.22	inactive	inactive	–	Cc1ccc2cc(/C=C/C(=O)c3cccc(Br)c3)c(Cl)nc2c1	–	–	< 4.00	1.09%	27.5%	–	–	–	–	–	–
5.39	4.13	inactive	inactive	–	Cc1ccc2nc(Cl)c(/C=C/C(=O)c3ccc(Br)cc3)cc2c1	–	–	< 4.00	1.4%	55.4%	–	–	–	–	–	–
5.46	< 4.00	inactive	inactive	–	O=C(/C=C/c1cc2ccccc2nc1Cl)c1cccc(Br)c1	–	–	< 4.00	1.38%	16%	–	61.2%	–	–	–	–
5.47	4.35	inactive	inactive	–	O=C(/C=C/c1cc2ccccc2nc1Cl)c1ccc(Br)cc1	–	–	< 4.00	2.2%	13.6%	–	–	–	–	–	–
5.28	4.50	inactive	inactive	–	O=C(/C=C/c1cc2ccccc2nc1Cl)c1ccccn1	–	–	< 4.00	1.1%	12.3%	–	–	–	–	–	–

Second part, the molecule before the results:

Structure (SMILES)	pIC50 (Entamoeba histolytica [2])	pIC50 (Plasmodium falciparum [3])	inhibition (Plasmodium falciparum [4])	inhibition (Plasmodium falciparum [10])	pIC50 [16]	pIC50 (MCF7 [1])	Ratio IC50 (Entamoeba histolytica [5])	pIC50 [6]	hemolysis at 48 h, 100 µM [7]	inhibition [8]	Activity [9]	inhibition at 100 µM (Plasmodium falciparum [11])	pIC50 (Plasmodium falciparum [12])	inhibition at 48 h, 50 µM [13]	inhibition at 48 h, 100 µM [14]	Activity (MCF7 [15])
Cc1ncc([N+](=O)[O-])n1CCO [METRONIDAZOLE]	5.84	–	–	–	–	< 4.00	–	–	–	–	–	–	–	–	–	–
C/C(=C\c1cc2ccc(C)cc2nc1Cl)C(=O)c1cccc(Br)c1	7.05	4.33	inactive	inactive	–	< 4.00	16	< 4.00	1.04%	10.5%	2.27%	–	–	–	–	–
C=C[C@H]1C[N@@]2CC[C@H]1C[C@H]2[C@H](O)c1ccnc2ccc(OC)cc12 [QUININE]	–	–	–	–	–	–	–	–	1.22%	–	–	–	–	–	–	–
C/C(=C\c1cc2cc(C)ccc2nc1Cl)C(=O)c1cccc(Br)c1	5.55	< 4.00	inactive	inactive	–	–	–	< 4.00	1.53%	13.3%	–	51.1%	–	–	–	–
Cc1ccc2cc(/C=C/C(=O)c3ccc(Cl)cc3)c(Cl)nc2c1	5.16	–	inactive	inactive	–	–	–	–	–	–	–	–	< 3.70	–	–	–
Cc1ccc2nc(Cl)c(/C=C/C(=O)c3ccccn3)cc2c1	5.84	4.50	inactive	inactive	–	–	–	< 4.00	1.55%	11.5%	–	–	–	–	–	–
CCN(CC)CCCC(C)Nc1ccnc2cc(Cl)ccc12 (configuration not stated) [CHLOROQUINE]	–	–	–	–	–	–	–	4.60	0.72%	–	4.06%	–	–	–	–	–
C=C[C@H]1CN2CC[C@H]1C[C@H]2[C@H](O)c1ccnc2ccc(OC)cc12 [QUININE]	–	6.85	–	–	–	–	–	4.18	–	–	2.65%	–	–	–	–	–
O=C(/C=C/c1cc2ccccc2nc1Cl)c1ccc(Cl)cc1	7.30	4.41	inactive	inactive	–	< 4.00	29.2	< 4.00	1.74%	19.5%	3.69%	–	< 3.70	–	–	–
C/C(=C\c1cc2ccc(C)cc2nc1Cl)C(=O)c1cccc(Cl)c1	5.15	4.30	inactive	inactive	–	–	–	< 4.00	1.44%	5.64%	0.78%	–	–	–	–	–
C/C(=C\c1cc2cc(C)ccc2nc1Cl)C(=O)c1cccc(Cl)c1	7.22	< 4.00	inactive	inactive	–	< 4.00	–	< 4.00	1.24%	14.4%	–	8.74%	–	–	–	–
Cc1ccc2cc(/C=C/C(=O)c3ccccn3)c(Cl)nc2c1	7.30	4.50	inactive	inactive	–	4.12	29.2	< 4.00	0.47%	15%	–	–	–	36%	66%	Dose-dependent effect
O=C1O[C@H]([C@@H](O)CO)C(O)=C1O [ASCORBIC ACID]	–	–	–	–	4.70	–	–	–	–	–	–	–	–	–	–	–
